Test results taken from ChEMBL document CHEMBL4689842, “EUbOPEN Chemogenomics Library wave 1” (2021).

Key:
Assay type in all cases: toxicity, cell-based
U2OS = assay: Incucyte cell viability with U2OS; settings: human, 10 µM, compound concentration 10 uM; note: filed as whole numbers so only -1 and 0 and 1 occur
HEK-293T = assay: Incucyte cell viability with HEK293T; settings: human, 10 µM, compound concentration 10 uM; note: filed as whole numbers so only -1 and 0 and 1 occur
Fibroblast [1] = assay: Multiplex assay against human fibroblast
Outline: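 Values for tubulin, mitochondrial-mass and membrane-permeability phenotypes are per cents of cells with healthy nuclei. These cells were identified by CellPathfinder machine-learning gating of live cells that had been stained at seeding with Hoechst33342, BioTracker Green Microtubule Cytoskeleton Dye, MitoTracker Red and Annexin V Alexa Fluor 680 and imaged on a CQ1 microscope at 37°C and 5% CO2 after compound addition. The gating first set Hoechst high-intensity objects apart from normal cells, then split normal cells into healthy, pyknosed or fragmented nuclei, and pyknosed cells into mitotic or apoptotic.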

Fibroblast [2] = assay: Incucyte cell viability with human fibroblast; settings: 10 µM, compound concentration 10 uM; note: filed as whole numbers so only -1 and 0 and 1 occur
[3] = 6 h, replicate number 1, timepoint 6 hours
[4] = 12 h, replicate number 1, timepoint 12 hours
[5] = 18 h, replicate number 1, timepoint 18 hours
[6] = 24 h, replicate number 1, timepoint 24 hours
[7] = 0 h, replicate number 1, timepoint 0 hours
[8] = 12 h, 1 µM, compound concentration 1 uM, replicate 1
[9] = 12 h, 1 µM, compound concentration 1 uM, replicate 2
[10] = 12 h, 10 µM, compound concentration 10 uM, replicate 1
[11] = 12 h, 10 µM, compound concentration 10 uM, replicate 2
[12] = 24 h, 1 µM, compound concentration 1 uM, replicate 1
[13] = 24 h, 1 µM, compound concentration 1 uM, replicate 2
[14] = 24 h, 10 µM, compound concentration 10 uM, replicate 1
[15] = 24 h, 10 µM, compound concentration 10 uM, replicate 2

For Cc1ccc(NC(=O)Nc2cc(C(F)(F)F)ccc2F)cc1Nc1ccc2c(c1)NC(=O)/C2=C\c1ccc[nH]1, the “Growth Rate” value (U2OS; [3]) was 1, the “Growth Rate” value (U2OS; [4]) was 0 and the “Growth Rate” value (U2OS; 12 h, replicate number 2, timepoint 12 hours) was 1. For the same molecule, the “Growth Rate” value (U2OS; [5]) was 0, the “Growth Rate” value (U2OS; [6]) was 0 and the “Growth Rate” value (HEK-293T; [7]) was 0. The “Growth Rate” value (HEK-293T; [3]) was 0, the “Growth Rate” value (HEK-293T; [4]) was 0 and the “Growth Rate” value (HEK-293T; [5]) was 0. For the same molecule, the “Growth Rate” value (HEK-293T; [6]) was 0, the “Population Apoptotic (%)” value (Fibroblast [1]; [8]) was 36% and the “Population Fragmented Nuclei (%)” value (Fibroblast [1]; [8]) was 13%. For the same molecule, the “Population Healthy Nuclei (%)” value (Fibroblast [1]; [8]) was 59%, the “Population Hoechst High Intensity Objects (%)” value (Fibroblast [1]; [8]) was 10% and the “Population Membrane Permeable-Phenotype (%)” value (Fibroblast [1]; [8]) was 58%. For the same molecule, the “Population Mitochondria Different-Phenotype (%)” value (Fibroblast [1]; [8]) was 0%, the “Population Mitotic Cells (%)” value (Fibroblast [1]; [8]) was 63% and the “Population Normal (%)” value (Fibroblast [1]; [8]) was 89%. For the same molecule, the “Population Pyknosed Nuclei (%)” value (Fibroblast [1]; [8]) was 27%, the “Population Tubulin-Different-Phenotype (%)” value (Fibroblast [1]; [8]) was 36% and the “Total Cell Count” value (Fibroblast [1]; [8]) was 178. The “Population Apoptotic (%)” value (Fibroblast [1]; [9]) was 100%, the “Population Fragmented Nuclei (%)” value (Fibroblast [1]; [9]) was 60% and the “Population Healthy Nuclei (%)” value (Fibroblast [1]; [9]) was 36%. The “Population Hoechst High Intensity Objects (%)” value (Fibroblast [1]; [9]) was 50%, the “Population Membrane Permeable-Phenotype (%)” value (Fibroblast [1]; [9]) was 63% and the “Population Mitochondria Different-Phenotype (%)” value (Fibroblast [1]; [9]) was 18%. For the same molecule, the “Population Mitotic Cells (%)” value (Fibroblast [1]; [9]) was 0%, the “Population Normal (%)” value (Fibroblast [1]; [9]) was 49% and the “Population Pyknosed Nuclei (%)” value (Fibroblast [1]; [9]) was 3%. The “Population Tubulin-Different-Phenotype (%)” value (Fibroblast [1]; [9]) was 54%, the “Total Cell Count” value (Fibroblast [1]; [9]) was 61 and the “Population Apoptotic (%)” value (Fibroblast [1]; [10]) was 66%. For the same molecule, the “Population Fragmented Nuclei (%)” value (Fibroblast [1]; [10]) was 15%, the “Population Healthy Nuclei (%)” value (Fibroblast [1]; [10]) was 52% and the “Population Hoechst High Intensity Objects (%)” value (Fibroblast [1]; [10]) was 17%. The “Population Membrane Permeable-Phenotype (%)” value (Fibroblast [1]; [10]) was 4%, the “Population Mitochondria Different-Phenotype (%)” value (Fibroblast [1]; [10]) was 3% and the “Population Mitotic Cells (%)” value (Fibroblast [1]; [10]) was 33%. For the same molecule, the “Population Normal (%)” value (Fibroblast [1]; [10]) was 82%, the “Population Pyknosed Nuclei (%)” value (Fibroblast [1]; [10]) was 32% and the “Population Tubulin-Different-Phenotype (%)” value (Fibroblast [1]; [10]) was 5%. The “Total Cell Count” value (Fibroblast [1]; [10]) was 210, the “Population Apoptotic (%)” value (Fibroblast [1]; [11]) was 20% and the “Population Fragmented Nuclei (%)” value (Fibroblast [1]; [11]) was 50%. For the same molecule, the “Population Healthy Nuclei (%)” value (Fibroblast [1]; [11]) was 40%, the “Population Hoechst High Intensity Objects (%)” value (Fibroblast [1]; [11]) was 20% and the “Population Membrane Permeable-Phenotype (%)” value (Fibroblast [1]; [11]) was 0%. The “Population Mitochondria Different-Phenotype (%)” value (Fibroblast [1]; [11]) was 19%, the “Population Mitotic Cells (%)” value (Fibroblast [1]; [11]) was 80% and the “Population Normal (%)” value (Fibroblast [1]; [11]) was 80%. The “Population Pyknosed Nuclei (%)” value (Fibroblast [1]; [11]) was 9%, the “Population Tubulin-Different-Phenotype (%)” value (Fibroblast [1]; [11]) was 0% and the “Total Cell Count” value (Fibroblast [1]; [11]) was 65. For the same molecule, the “Population Apoptotic (%)” value (Fibroblast [1]; [12]) was 28%, the “Population Fragmented Nuclei (%)” value (Fibroblast [1]; [12]) was 10% and the “Population Healthy Nuclei (%)” value (Fibroblast [1]; [12]) was 61%. The “Population Hoechst High Intensity Objects (%)” value (Fibroblast [1]; [12]) was 8%, the “Population Membrane Permeable-Phenotype (%)” value (Fibroblast [1]; [12]) was 51% and the “Population Mitochondria Different-Phenotype (%)” value (Fibroblast [1]; [12]) was 0%. For the same molecule, the “Population Mitotic Cells (%)” value (Fibroblast [1]; [12]) was 71%, the “Population Normal (%)” value (Fibroblast [1]; [12]) was 91% and the “Population Pyknosed Nuclei (%)” value (Fibroblast [1]; [12]) was 27%. The “Population Tubulin-Different-Phenotype (%)” value (Fibroblast [1]; [12]) was 31%, the “Total Cell Count” value (Fibroblast [1]; [12]) was 179 and the “Population Apoptotic (%)” value (Fibroblast [1]; [13]) was 100%. The “Population Fragmented Nuclei (%)” value (Fibroblast [1]; [13]) was 61%, the “Population Healthy Nuclei (%)” value (Fibroblast [1]; [13]) was 34% and the “Population Hoechst High Intensity Objects (%)” value (Fibroblast [1]; [13]) was 55%. The “Population Membrane Permeable-Phenotype (%)” value (Fibroblast [1]; [13]) was 55%, the “Population Mitochondria Different-Phenotype (%)” value (Fibroblast [1]; [13]) was 11% and the “Population Mitotic Cells (%)” value (Fibroblast [1]; [13]) was 0%. The “Population Normal (%)” value (Fibroblast [1]; [13]) was 44%, the “Population Pyknosed Nuclei (%)” value (Fibroblast [1]; [13]) was 3% and the “Population Tubulin-Different-Phenotype (%)” value (Fibroblast [1]; [13]) was 55%. For the same molecule, the “Total Cell Count” value (Fibroblast [1]; [13]) was 59, the “Population Apoptotic (%)” value (Fibroblast [1]; [14]) was 51% and the “Population Fragmented Nuclei (%)” value (Fibroblast [1]; [14]) was 18%. The “Population Healthy Nuclei (%)” value (Fibroblast [1]; [14]) was 61%, the “Population Hoechst High Intensity Objects (%)” value (Fibroblast [1]; [14]) was 17% and the “Population Membrane Permeable-Phenotype (%)” value (Fibroblast [1]; [14]) was 5%. For the same molecule, the “Population Mitochondria Different-Phenotype (%)” value (Fibroblast [1]; [14]) was 3%, the “Population Mitotic Cells (%)” value (Fibroblast [1]; [14]) was 48% and the “Population Normal (%)” value (Fibroblast [1]; [14]) was 82%. The “Population Pyknosed Nuclei (%)” value (Fibroblast [1]; [14]) was 20%, the “Population Tubulin-Different-Phenotype (%)” value (Fibroblast [1]; [14]) was 5% and the “Total Cell Count” value (Fibroblast [1]; [14]) was 237. The “Population Apoptotic (%)” value (Fibroblast [1]; [15]) was 50%, the “Population Fragmented Nuclei (%)” value (Fibroblast [1]; [15]) was 54% and the “Population Healthy Nuclei (%)” value (Fibroblast [1]; [15]) was 41%. The “Population Hoechst High Intensity Objects (%)” value (Fibroblast [1]; [15]) was 29%, the “Population Membrane Permeable-Phenotype (%)” value (Fibroblast [1]; [15]) was 0% and the “Population Mitochondria Different-Phenotype (%)” value (Fibroblast [1]; [15]) was 5%. The “Population Mitotic Cells (%)” value (Fibroblast [1]; [15]) was 50%, the “Population Normal (%)” value (Fibroblast [1]; [15]) was 70% and the “Population Pyknosed Nuclei (%)” value (Fibroblast [1]; [15]) was 4%. The “Population Tubulin-Different-Phenotype (%)” value (Fibroblast [1]; [15]) was 10%, the “Total Cell Count” value (Fibroblast [1]; [15]) was 65 and the “Growth Rate” value (Fibroblast [2]; [7]) was 0. The “Growth Rate” value (Fibroblast [2]; [3]) was 0, the “Growth Rate” value (Fibroblast [2]; [4]) was 0 and the “Growth Rate” value (Fibroblast [2]; [5]) was 0. For the same molecule, the “Growth Rate” value (Fibroblast [2]; [6]) was 0.
